# Hits are enriched below; roughly 3.5% of the tested compounds scored in any of these assays.
# Pf gametocyte = late stage P. falciparum gametocyte viability inhibitors, primary screen, ATP luminescence, HTS. P. falciparum stage V gametocytes, 24 h. inhibition, % at 10.9 µM. 150,000 compounds, 0.065% hits;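 active = inhibition above the mean plus 3 SD of compounds within the control limits, set per campaign, cut at about 38% in these data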;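 note: 0% = DMSO wells and 100% = medium only without gametocytes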
# NF-kB expr up = activators of NF-kB expression in neurons, primary screen, cell-based, HTS | human neuronal cells, NF-kB reporter expression; hits give high values | fold change at 12.5 µM | 190,000 compounds, 1.6% hits | AID 1239, 2008; in the data active = fold change above about 3.3
# APP 5'UTR act = activators of APP 5'UTR luciferase reporter, primary screen, SH-SY5Y cells; SH-SY5Y APP 5'UTR luciferase reporter, luminescence; zero percent = DMSO vehicle wells; activation, % at 2 µM; 190,000 compounds, 1% hits; AID 1276, 2008;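 active = activation above a set limit, based on mean plus 3 SD of controls, cut at about 140% in these data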
# STAT1 act = STAT1 signaling activators, primary screen, cell-based, HTS, luciferase reporter | NIH 3T3 STAT1-luciferase reporter, IFN-gamma, luminescence; 100% = IFN-gamma alone, no compound | activation (% of control), % at 5.5 µM | 200,000 compounds, 2.6% hits | AID 932, 2007;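 active = activation above the screen-wide mean activation plus 3 SD, cut at about 130% in these data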;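 note: raw ratio to IFN-gamma control signal so 100% means no change and 0% no light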
# FLuc stim CS = FLuc activators, initial screening, artefact control for FLuc-dependent activation tests, biochemical, ATPlite luminescence. 200,000 tested, under 10 active. ATPlite luciferase biochemical, 10 min; 0 = ATP-free wells, 1 = DMSO control. activation factor at 10 µM;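 active = luciferase activation factor, scaled between plate controls, of at least 2 with compound at 10 µM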
# Target sequence (P08659 whole entry, looked up): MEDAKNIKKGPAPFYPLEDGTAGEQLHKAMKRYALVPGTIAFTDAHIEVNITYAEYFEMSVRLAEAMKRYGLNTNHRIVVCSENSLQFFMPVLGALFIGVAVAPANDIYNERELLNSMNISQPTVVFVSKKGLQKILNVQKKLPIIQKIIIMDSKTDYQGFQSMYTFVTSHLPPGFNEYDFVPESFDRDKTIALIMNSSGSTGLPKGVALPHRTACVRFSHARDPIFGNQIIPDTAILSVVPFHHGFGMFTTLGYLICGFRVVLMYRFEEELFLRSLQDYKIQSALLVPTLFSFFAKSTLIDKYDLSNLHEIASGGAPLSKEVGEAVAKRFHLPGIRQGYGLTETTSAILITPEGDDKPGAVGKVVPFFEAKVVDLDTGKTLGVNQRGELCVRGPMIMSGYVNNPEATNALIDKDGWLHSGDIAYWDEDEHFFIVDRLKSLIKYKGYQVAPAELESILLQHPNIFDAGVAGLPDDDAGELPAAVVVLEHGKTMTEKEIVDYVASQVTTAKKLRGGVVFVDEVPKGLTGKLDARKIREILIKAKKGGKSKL
#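 System: cell-free luciferase reagent; medium: PBS as buffer for the ATP substrate; doses: test compounds dosed from 2 mM stocks in 100% DMSO; incubation: 10 min, room temperature; measured by: luminescence from luciferase reaction; read-out: luciferase activation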
# FLuc inhib CS = firefly luciferase enzyme inhibitors, primary screen, artefact control for luciferase-based inhibitor screens, biochemical, luminescence, ATPLite; 200,000 compounds, 1.5% hits; Luciferin 4-monooxygenase (Photinus pyralis), P08659; AID 1006, 2008; inhibition, % at 10 µM; 10 min;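 active = inhibition above about 50% when tested at 10 µM, limit read from the data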
# Starred values were filed as active, the others as inactive; . = no result shown.
SMILES,Pf gametocyte,NF-kB expr up,APP 5'UTR act,STAT1 act,FLuc stim CS,FLuc inhib CS
Cc1ccc(-n2nnc3c(=O)n(Cc4cc(C)ccc4C)cnc32)cc1,.,1.2,-5.5,106.1,1,-3.1
CCN(Cc1ccccc1)c1ccc(N=Nc2nn(C)c(C)c2[N+](=O)[O-])cc1,-7.7,1.41,27.1,133.2*,1,3.0
Cc1cccc(C)c1OCC(=O)Nc1cccc(-c2nnc(-c3ccccc3)o2)c1,.,0.6,3.9,106.4,1,1.8
CNc1cc(CSc2ccc(Cl)cc2)nc(C)n1,9.9,2.42,87.3,135.3*,1,0.8
Cc1ccc(CNC(=O)c2nn(C)c(C)c2[N+](=O)[O-])cc1,-24.7,1.09,4.5,100.1,1.1,-7.4
O=C(CSc1cnc2ccccc2n1)c1ccc(F)cc1,-4.9,4.11*,188.9*,115.1,0.9,8.3
COc1ccc2nc(NC(=O)c3ccccc3-c3ccccc3C(=O)O)sc2c1,10.9,2.32,14.1,105.8,1.1,-6.1
N#C/C(=N\Nc1ccccc1F)C(=N)N1CCCCC1,.,3.98*,87.9,148.1*,0.6,43.6
OCC[C@@H]1C[C@@H](O)[C@H](O)[C@]2(CCCO2)O1,-16.0,.,.,.,.,.
N/C(=N\OC(=O)CCCc1ccccc1)c1ccccn1,-17.6,1.68,13.4,103.6,0.4,60.2*
Cc1c(/C=C/C(=O)c2ccccc2O)cnn1C,-7.4,3.92*,90.9,112.1,0.7,31.8
CC(C)c1ccc(CN2CC(C(=O)Nc3ccccc3)CC2=O)cc1 (stereo unspecified),7.4,1.01,12.9,99.3,1,-3.4
CCc1ccc(C(=O)NNc2ccc(C)c(Cl)c2)cc1,24.5,.,.,.,.,.
Cc1ccc(-n2nnnc2-c2nc3ccccc3s2)cc1,15.5,1.01,-1.1,104.3,1,1.0
O=C1c2ccccc2C(=O)N1CCC#Cc1ccc2cc(CCO)oc(=O)c2c1,18.5,.,.,.,.,.
COc1cc(C)ccc1OCCOc1c(C)cc(Cl)cc1Cl,13.4,1.34,1.6,105.3,1,-4.2
COc1ccc(NC(=O)/C(=C/c2ccc3c(c2)OCO3)NC(C)=O)cc1,0.3,1.16,25.0,102.6,1,-0.1
CCN1C=CC(=C2C(=O)c3ccccc3C2=O)C=C1,4.3,0.24,-69.8,19.8,0,97.6*
Cc1cccc2nc(-c3ccccc3)nc(N[C@@H](CO)c3ccccc3)c12,11.8,1.16,1.0,93.3,1,-3.1
C=CC[C@@H](Cc1ccc(F)cc1)C(=O)OC[C@@H]1CCCN1C(=O)[C@@H](CC=C)CC(=O)NCCO,-12.6,.,.,.,.,.
Cc1ccc(C(=O)NCCc2ccc(F)cc2)s1,.,4.19*,161.7*,129.1*,0.6,38.4
CN(C)/C=N/S(=O)(=O)c1ccc(Cl)c(Cl)c1,1.8,.,.,.,.,.
Cc1ccc(-c2csc(N3CCC(NS(=O)(=O)c4ccc5c(c4)OCCO5)CC3)n2)cc1,.,0.56,16.6,87.9,1.1,-5.7
COc1ccccc1NC(=O)c1ccc(NC(=O)COC(=O)CC(NC(=O)c2ccccc2Cl)c2ccccc2)cc1 (stereo unspecified),-4.4,0.81,5.7,99.7,1.1,-9.3
Cc1ccc2nc(-c3ccc(N4C(=NC(=O)CCC(=O)O)SC5CS(=O)(=O)CC54)cc3)sc2c1 (stereo unspecified),.,1.04,55.7,134.4*,0.9,5.4
SMILES,Pf gametocyte,NF-kB expr up,APP 5'UTR act,STAT1 act,FLuc stim CS,FLuc inhib CS
COc1ccc2sc(NC(=O)NC(=O)c3c(Cl)cccc3Cl)nc2c1,12.6,.,.,.,.,.
CC(C)(C)C(=O)COc1ccccc1[N+](=O)[O-],-2.1,0.75,-3.3,94.3,1.1,-7.3
Cc1ccc(Nc2ncnc3nc[nH]c23)cc1Cl,.,3.31*,98.3,110.2,0.9,11.3
CC(=O)c1sc(NC(=O)c2ccc(Cl)cc2)nc1C,7.0,.,.,.,.,.
N/C(=N\OC(=O)c1ccc(Br)cc1)c1ccncc1,5.4,2.32,78.1,142.7*,0.3,67.6*
COc1ccc(C(=O)Nc2ccc([N+](=O)[O-])cn2)c(OC)c1,8.2,4.42*,143.2*,147.6*,0.5,45.2
COc1ccc(OC)c(N/C(C)=C/C(=O)c2ccccc2)c1,-22.9,1.06,77.1,133.7*,0.2,76.4*
CC(C)(C)NC(=O)CSc1nnc(NC(=O)c2ccccc2Cl)s1,.,1.07,-45.9,108.7,0.7,26.1
CCc1ccc2oc(-c3cc(N)ccc3O)nc2c1,.,4.02*,186.9*,79.5,0.1,88.3*
O=C(N/N=C/c1ccc(OCc2ccccc2)cc1)c1ccncc1,-9.2,1.49,34.2,102.8,1,1.5
CCOC(=O)c1cc2c(C)n(-c3ccc(OCC)cc3)c(C)c2ccc1=O,.,0.96,2.6,94.3,1,0.4
O=C1CC(Sc2nnnn2C2CCCCC2)C(=O)N1c1ccccc1 (stereo unspecified),.,1.01,4.0,95.2,0.4,57.1*
CN(C(=O)c1cccnc1)c1nnc(-c2ccccn2)s1,-9.4,1.69,25.9,135.9*,0.9,10.2
O=C(Nc1ccc(Cl)cc1)c1ccc(OCC2CCCO2)cc1 (stereo unspecified),6.4,2.39,120.7,137.0*,0.8,23.3
c1ccc(-n2ncc3c2ncn2nc(-c4ccco4)nc32)cc1,.,2,93.4,137.0*,0.6,39.1
COc1cccc(OC)c1C(=O)Nn1c(C2CCC2)nc2ccccc2c1=O,-11.5,0.88,-3.3,95.0,1,0.3
CC1CCC/C(=N/Nc2nc3ccccc3s2)C1 (stereo unspecified),1.9,1.3,139.7*,138.5*,0.3,71.5*
O=C(Nc1ccc(N2CCOCC2)c(Cl)c1)c1ccc(Br)o1,.,1.61,124.8,139.7*,0.8,23.2
CC(=O)c1c(C)[nH]c(C(=O)Nc2cc(C)cc(C)c2)c1C,.,1.39,-10.8,103.8,1,-2.6
O=C(Nc1ccc(N2CCCC2)c(Cl)c1)c1ccco1,.,8.28*,285.9*,142.9*,0.2,77.3*
COc1ccc(OC)c(NC(=O)C(=O)NNC(=O)COc2ccc(Br)cc2C)c1,8.0,0.9,-15.7,102.5,1,-4.3
CC(=O)c1ccc(-c2nc3ccccc3n2C)o1,.,2.21,39.6,129.6*,0.7,25.4
O=C(CCSc1ccccn1)Nc1ccc(Br)cc1,6.3,3.38*,65.1,140.0*,1,2.0
N/C(=N\OC(=O)/C=C/c1ccc(Br)cc1)c1ccccn1,2.3,3.89*,187.6*,120.6,0.9,5.5
O=C(Nc1ccc(NC(=O)c2cccs2)cc1Cl)c1ccco1,15.2,2.28,71.7,131.4*,1,2.9
Cc1ccc(C(=O)Nc2nc(=O)n(C)s2)cc1,-5.0,1.96,.,112.9,0.2,80.9*
COc1ccc2c(c1)CCc1c(C(=O)NC3CCCCC3)noc1-2,-18.6,2.64,145.2*,128.8*,1,3.0

# Screening results: PubChem BioAssay, several laboratories
